Data: PMC10756989 (Heliyon, 2023)

Columns and labels:
pancreatic α-amylase = biological target: T1, pancreatic α-amylase (Homo sapiens, UniProt P04746); assay: α-amylase enzyme inhibitory activity; format: biochemical; conditions: for percentage α-amylase inhibition: at 63 μg/mL, Fig. 5
T1 sequence (P04746 16-511): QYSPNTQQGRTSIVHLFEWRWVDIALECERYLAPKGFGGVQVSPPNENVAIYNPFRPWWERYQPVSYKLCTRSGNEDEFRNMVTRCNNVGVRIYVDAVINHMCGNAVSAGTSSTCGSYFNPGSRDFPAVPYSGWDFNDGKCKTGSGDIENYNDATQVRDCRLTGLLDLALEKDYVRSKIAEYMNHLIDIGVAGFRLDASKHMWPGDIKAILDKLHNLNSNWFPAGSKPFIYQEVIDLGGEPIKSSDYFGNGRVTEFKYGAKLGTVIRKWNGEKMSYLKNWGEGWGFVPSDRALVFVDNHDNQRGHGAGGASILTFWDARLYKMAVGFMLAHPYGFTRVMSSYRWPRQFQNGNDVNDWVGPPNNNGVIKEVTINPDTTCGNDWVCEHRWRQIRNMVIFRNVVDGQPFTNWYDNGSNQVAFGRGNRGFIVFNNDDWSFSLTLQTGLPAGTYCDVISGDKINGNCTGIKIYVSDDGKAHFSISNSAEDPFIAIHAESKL

Nitric oxide = conditions: for NO IC50: 10 mM sodium nitroprusside, pH 7.4 PBS, 25 °C, 546 nm; for NO scavenging activity: Fig. 12
Procedure, shortened: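 Test compound or Trolox reference at various concentrations, incubated 2 h with sodium nitroprusside in PBS. Griess reagent is added, with a further 5 min at 25 °C. Absorbance is read against a blank without test samples.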

[1] = DPPH radical mopping capacity; conditions: DPPH 300 μM in methanol, 30 min, 516 nm
Procedure, shortened: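 Test compound or Trolox reference (63–500 μg/mL) mixed with DPPH in methanol and kept in the dark at ambient temperature. Absorbance is read against a control without sample or Trolox.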

Ferric = conditions: for FRAP IC50: ferric reducing power, 63–500 μg/mL, 700 nm; for Fe^3+ reducing power: at 500 μg/mL, Fig. 14
Procedure, shortened: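 Potassium ferricyanide reduction: test compound or Trolox (63–500 μg/mL) with 200 mM phosphate buffer and 1 % K3Fe(CN)6, 50 °C, 25 min. Then TCA (0.1 g/mL) is added, the mix is diluted with water, and 0.1 % FeCl3 is added before reading. Reducing capacity is estimated from a gallic acid standard curve.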

yeast α-glucosidase = yeast α-glucosidase (Saccharomyces cerevisiae, UniProt P53341); assay: α-glucosidase enzyme inhibitory activity; format: biochemical; conditions: for α-glucosidase percentage inhibition: at 250 μg/mL
Sequence of yeast α-glucosidase (P53341 whole entry): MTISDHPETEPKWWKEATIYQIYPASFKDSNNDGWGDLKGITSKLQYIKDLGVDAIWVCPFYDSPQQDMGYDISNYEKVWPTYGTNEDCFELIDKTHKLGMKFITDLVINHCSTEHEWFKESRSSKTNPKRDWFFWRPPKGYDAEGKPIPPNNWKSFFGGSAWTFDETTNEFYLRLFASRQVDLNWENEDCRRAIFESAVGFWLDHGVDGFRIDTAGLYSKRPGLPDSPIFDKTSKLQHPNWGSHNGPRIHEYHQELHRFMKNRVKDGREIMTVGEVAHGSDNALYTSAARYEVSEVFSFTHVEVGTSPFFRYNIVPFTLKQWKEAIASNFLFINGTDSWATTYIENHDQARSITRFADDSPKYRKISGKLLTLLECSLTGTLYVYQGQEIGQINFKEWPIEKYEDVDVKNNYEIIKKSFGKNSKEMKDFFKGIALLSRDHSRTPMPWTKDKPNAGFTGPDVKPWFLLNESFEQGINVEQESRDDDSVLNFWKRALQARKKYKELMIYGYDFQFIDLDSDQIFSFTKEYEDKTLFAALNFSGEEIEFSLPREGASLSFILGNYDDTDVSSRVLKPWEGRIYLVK

SMILES | percentage α-amylase inhibition (pancreatic α-amylase) | NO IC50 (Nitric oxide; listed as Acarbose (Standard)) | DPPH IC50 [1] | FRAP IC50 (Ferric) | IC50 (pancreatic α-amylase) | α-glucosidase percentage inhibition (yeast α-glucosidase; Fig. 6) | α-glucosidase inhibitory effect (yeast α-glucosidase; at 63–125 μg/mL, among the synthesised samples, Fig. 6) | NO IC50 (Nitric oxide) | NO scavenging activity (Nitric oxide; at 63–250 μg/mL, versus other compounds and Trolox) | Fe^3+ reducing power (Ferric) | IC50 (yeast α-glucosidase) | α-glucosidase inhibitory activity (yeast α-glucosidase; at 500 μg/mL, compared with L1 and acarbose, Fig. 6) | NO scavenging activity (Nitric oxide; at 500 μg/mL)
C[C@H]1O[C@H](O[C@H]2[C@H](O)[C@@H](O)[C@@H](O[C@H]3[C@H](O)[C@@H](O)C(O)O[C@@H]3CO)O[C@@H]2CO)[C@H](O)[C@@H](O)[C@@H]1N[C@H]1C=C(CO)[C@@H](O)[C@H](O)[C@H]1O (stereo partly shown) [Acarbose, reference compound] | indistinguishable | 109,59 μg/mL | 13,62 μg/mL | 292,51 μg/mL | – | – | – | – | – | – | – | – | –
Cc1cc(C)c(/N=C/c2ccc3ccccc3c2)c(C)c1 [Compound L1, (E)-N-mesityl-1-(naphthalen-2-yl)methanimine] | indistinguishable | – | 25,44 μg/mL | >500 µg/mL | 215 µM | did not exhibit statistically significant differences | significantly higher inhibitory effect | 70,91 μg/mL | significantly higher | slightly better abilities | – | – | –
Cc1c(C)c2c(c(C)c1O)CCC(C)(C(=O)O)O2 (stereo not shown) [Trolox, reference compound] | – | – | 13.62 µg/mL | 292.51 µg/mL | – | – | – | 109.59 µg/mL | – | – | – | – | –
Cc1cccc(C)c1/N=C/c1ccc2ccccc2c1 [Compound L2, (E)-N-(2,6-dimethylphenyl)-1-(naphthalen-2-yl)methanimine] | indistinguishable | – | 35,69 μg/mL | >500 µg/mL | > 1930 µM | did not exhibit statistically significant differences | – | 119,68 μg/mL | – | slightly better abilities | 568 µM | significantly greater activity | lower compared with the other test compounds and standard
CC(C)c1cccc(C(C)C)c1/N=C/c1ccc2ccccc2c1 [Compound L3, (E)-N-(2,6-diisopropylphenyl)-1-(naphthalen-2-yl)methanimine] | – | – | 67,81 μg/mL | >500 µg/mL | > 1580 µM | – | – | 91,21 μg/mL | – | – | 653 µM | – | –
